Laboratory results from ChEMBL document CHEMBL5058577, “EUbOPEN Chemogenomics Library 2 (Multiplex)” (2022).

System: HEK-293T
Test: Multiplex assay against HEK293T
Format: toxicity, cell-based
Conditions: human
In short: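 Cells stained live at seeding with Hoechst33342, BioTracker Green Microtubule Cytoskeleton Dye, MitoTracker Red and Annexin V Alexa Fluor 680 were imaged on a CQ1 microscope at 37°C and 5% CO2 after compound addition. Their classification by CellPathfinder machine-learning gating ran from Hoechst high-intensity objects versus normal cells, to healthy, pyknosed or fragmented nuclei among normal cells, to mitotic or apoptotic among pyknosed cells. Tubulin, mitochondrial-mass and membrane-permeability phenotypes are per cents of healthy-nucleus cells.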

[1] = 12 h, 1 µM, compound concentration 1 uM, replicate 1
[2] = 12 h, 1 µM, compound concentration 1 uM, replicate 2
[3] = 12 h, 10 µM, compound concentration 10 uM, replicate 1
[4] = 12 h, 10 µM, compound concentration 10 uM, replicate 2
[5] = 24 h, 1 µM, compound concentration 1 uM, replicate 1
[6] = 24 h, 1 µM, compound concentration 1 uM, replicate 2
[7] = 24 h, 10 µM, compound concentration 10 uM, replicate 1
[8] = 24 h, 10 µM, compound concentration 10 uM, replicate 2
[9] = 48 h, 1 µM, compound concentration 1 uM, replicate 1
[10] = 48 h, 1 µM, compound concentration 1 uM, replicate 2
[11] = 48 h, 10 µM, compound concentration 10 uM, replicate 1
[12] = 48 h, 10 µM, compound concentration 10 uM, replicate 2

O=S(=O)(c1ccccc1)c1cnc2c(N3CCNCC3)cccc2c1 [INTEPIRDINE]
Population Apoptotic (%) [1]: 40% | Population Fragmented Nuclei (%) [1]: 7% | Population Healthy Nuclei (%) [1]: 80% | Population Hoechst High Intensity Objects (%) [1]: 7% | Population Membrane Permeable-Phenotype (%) [1]: 0% | Population Mitochondria Different-Phenotype (%) [1]: 54% | Population Mitotic Cells (%) [1]: 60% | Population Normal (%) [1]: 92% | Population Pyknosed Nuclei (%) [1]: 12% | Population Tubulin-Different-Phenotype (%) [1]: 43% | Total Cell Count [1]: 403 | Population Apoptotic (%) [2]: 50% | Population Healthy Nuclei (%) [2]: 74% | Population Hoechst High Intensity Objects (%) [2]: 10% | Population Mitochondria Different-Phenotype (%) [2]: 69% | Population Mitotic Cells (%) [2]: 50% | Population Normal (%) [2]: 89% | Population Pyknosed Nuclei (%) [2]: 17% | Population Tubulin-Different-Phenotype (%) [2]: 23% | Total Cell Count [2]: 336 | Population Apoptotic (%) [3]: 51% | Population Fragmented Nuclei (%) [3]: 8% | Population Healthy Nuclei (%) [3]: 72% | Population Hoechst High Intensity Objects (%) [3]: 10% | Population Membrane Permeable-Phenotype (%) [3]: 0% | Population Mitochondria Different-Phenotype (%) [3]: 70% | Population Mitotic Cells (%) [3]: 48% | Population Normal (%) [3]: 89% | Population Pyknosed Nuclei (%) [3]: 18% | Population Tubulin-Different-Phenotype (%) [3]: 58% | Total Cell Count [3]: 326 | Population Apoptotic (%) [4]: 46% | Population Fragmented Nuclei (%) [4]: 4% | Population Healthy Nuclei (%) [4]: 79% | Population Hoechst High Intensity Objects (%) [4]: 7% | Population Mitochondria Different-Phenotype (%) [4]: 76% | Population Mitotic Cells (%) [4]: 53% | Population Normal (%) [4]: 92% | Population Pyknosed Nuclei (%) [4]: 15% | Population Tubulin-Different-Phenotype (%) [4]: 50% | Total Cell Count [4]: 349 | Population Apoptotic (%) [5]: 28% | Population Fragmented Nuclei (%) [5]: 6% | Population Healthy Nuclei (%) [5]: 80% | Population Hoechst High Intensity Objects (%) [5]: 5% | Population Membrane Permeable-Phenotype (%) [5]: 0% | Population Mitochondria Different-Phenotype (%) [5]: 35% | Population Mitotic Cells (%) [5]: 71% | Population Normal (%) [5]: 94% | Population Pyknosed Nuclei (%) [5]: 12% | Population Tubulin-Different-Phenotype (%) [5]: 26% | Total Cell Count [5]: 530 | Population Apoptotic (%) [6]: 58% | Population Fragmented Nuclei (%) [6]: 7% | Population Healthy Nuclei (%) [6]: 85% | Population Mitochondria Different-Phenotype (%) [6]: 43% | Population Mitotic Cells (%) [6]: 41% | Population Pyknosed Nuclei (%) [6]: 7% | Population Tubulin-Different-Phenotype (%) [6]: 14% | Total Cell Count [6]: 416 | Population Apoptotic (%) [7]: 52% | Population Fragmented Nuclei (%) [7]: 11% | Population Healthy Nuclei (%) [7]: 75% | Population Hoechst High Intensity Objects (%) [7]: 6% | Population Membrane Permeable-Phenotype (%) [7]: 0% | Population Mitochondria Different-Phenotype (%) [7]: 50% | Population Mitotic Cells (%) [7]: 47% | Population Normal (%) [7]: 93% | Population Pyknosed Nuclei (%) [7]: 12% | Population Tubulin-Different-Phenotype (%) [7]: 33% | Total Cell Count [7]: 439 | Population Apoptotic (%) [8]: 51% | Population Fragmented Nuclei (%) [8]: 9% | Population Healthy Nuclei (%) [8]: 82% | Population Hoechst High Intensity Objects (%) [8]: 4% | Population Mitochondria Different-Phenotype (%) [8]: 61% | Population Mitotic Cells (%) [8]: 48% | Population Normal (%) [8]: 95% | Population Pyknosed Nuclei (%) [8]: 8% | Population Tubulin-Different-Phenotype (%) [8]: 42% | Total Cell Count [8]: 458 | Population Apoptotic (%) [9]: 17% | Population Fragmented Nuclei (%) [9]: 12% | Population Healthy Nuclei (%) [9]: 80% | Population Hoechst High Intensity Objects (%) [9]: 4% | Population Membrane Permeable-Phenotype (%) [9]: 1% | Population Mitochondria Different-Phenotype (%) [9]: 25% | Population Mitotic Cells (%) [9]: 82% | Population Normal (%) [9]: 95% | Population Pyknosed Nuclei (%) [9]: 7% | Population Tubulin-Different-Phenotype (%) [9]: 16% | Total Cell Count [9]: 866 | Population Apoptotic (%) [10]: 25% | Population Fragmented Nuclei (%) [10]: 13% | Population Healthy Nuclei (%) [10]: 79% | Population Hoechst High Intensity Objects (%) [10]: 3% | Population Membrane Permeable-Phenotype (%) [10]: 0% | Population Mitochondria Different-Phenotype (%) [10]: 26% | Population Mitotic Cells (%) [10]: 75% | Population Normal (%) [10]: 96% | Population Pyknosed Nuclei (%) [10]: 6% | Population Tubulin-Different-Phenotype (%) [10]: 12% | Total Cell Count [10]: 641 | Population Apoptotic (%) [11]: 40% | Population Fragmented Nuclei (%) [11]: 14% | Population Healthy Nuclei (%) [11]: 75% | Population Hoechst High Intensity Objects (%) [11]: 4% | Population Membrane Permeable-Phenotype (%) [11]: 0% | Population Mitochondria Different-Phenotype (%) [11]: 45% | Population Mitotic Cells (%) [11]: 59% | Population Normal (%) [11]: 95% | Population Pyknosed Nuclei (%) [11]: 10% | Population Tubulin-Different-Phenotype (%) [11]: 30% | Total Cell Count [11]: 606 | Population Apoptotic (%) [12]: 18% | Population Fragmented Nuclei (%) [12]: 11% | Population Healthy Nuclei (%) [12]: 82% | Population Mitochondria Different-Phenotype (%) [12]: 38% | Population Mitotic Cells (%) [12]: 81% | Population Pyknosed Nuclei (%) [12]: 5% | Population Tubulin-Different-Phenotype (%) [12]: 27% | Total Cell Count [12]: 673

c1cc(OCCCN2CCCCC2)ccc1CN1CCCCC1 [JNJ-5207852]
Population Apoptotic (%) [1]: 36% | Population Fragmented Nuclei (%) [1]: 6% | Population Healthy Nuclei (%) [1]: 84% | Population Hoechst High Intensity Objects (%) [1]: 5% | Population Membrane Permeable-Phenotype (%) [1]: 0% | Population Mitochondria Different-Phenotype (%) [1]: 36% | Population Mitotic Cells (%) [1]: 63% | Population Normal (%) [1]: 94% | Population Pyknosed Nuclei (%) [1]: 8% | Population Tubulin-Different-Phenotype (%) [1]: 21% | Total Cell Count [1]: 577 | Population Apoptotic (%) [2]: 47% | Population Fragmented Nuclei (%) [2]: 10% | Population Healthy Nuclei (%) [2]: 75% | Population Mitochondria Different-Phenotype (%) [2]: 53% | Population Mitotic Cells (%) [2]: 52% | Population Pyknosed Nuclei (%) [2]: 13% | Population Tubulin-Different-Phenotype (%) [2]: 17% | Total Cell Count [2]: 310 | Population Apoptotic (%) [3]: 40% | Population Fragmented Nuclei (%) [3]: 7% | Population Healthy Nuclei (%) [3]: 75% | Population Hoechst High Intensity Objects (%) [3]: 7% | Population Membrane Permeable-Phenotype (%) [3]: 0% | Population Mitochondria Different-Phenotype (%) [3]: 63% | Population Mitotic Cells (%) [3]: 59% | Population Normal (%) [3]: 92% | Population Pyknosed Nuclei (%) [3]: 17% | Population Tubulin-Different-Phenotype (%) [3]: 52% | Total Cell Count [3]: 328 | Population Apoptotic (%) [4]: 66% | Population Healthy Nuclei (%) [4]: 67% | Population Hoechst High Intensity Objects (%) [4]: 11% | Population Membrane Permeable-Phenotype (%) [4]: 1% | Population Mitochondria Different-Phenotype (%) [4]: 69% | Population Mitotic Cells (%) [4]: 33% | Population Normal (%) [4]: 88% | Population Pyknosed Nuclei (%) [4]: 24% | Population Tubulin-Different-Phenotype (%) [4]: 41% | Total Cell Count [4]: 259 | Population Apoptotic (%) [5]: 25% | Population Fragmented Nuclei (%) [5]: 6% | Population Healthy Nuclei (%) [5]: 82% | Population Hoechst High Intensity Objects (%) [5]: 5% | Population Membrane Permeable-Phenotype (%) [5]: 1% | Population Mitochondria Different-Phenotype (%) [5]: 20% | Population Mitotic Cells (%) [5]: 74% | Population Normal (%) [5]: 94% | Population Pyknosed Nuclei (%) [5]: 11% | Population Tubulin-Different-Phenotype (%) [5]: 15% | Total Cell Count [5]: 710 | Population Apoptotic (%) [6]: 41% | Population Fragmented Nuclei (%) [6]: 11% | Population Healthy Nuclei (%) [6]: 79% | Population Hoechst High Intensity Objects (%) [6]: 3% | Population Membrane Permeable-Phenotype (%) [6]: 0% | Population Mitochondria Different-Phenotype (%) [6]: 30% | Population Mitotic Cells (%) [6]: 58% | Population Normal (%) [6]: 96% | Population Pyknosed Nuclei (%) [6]: 9% | Population Tubulin-Different-Phenotype (%) [6]: 12% | Total Cell Count [6]: 447 | Population Apoptotic (%) [7]: 47% | Population Fragmented Nuclei (%) [7]: 9% | Population Healthy Nuclei (%) [7]: 77% | Population Hoechst High Intensity Objects (%) [7]: 6% | Population Membrane Permeable-Phenotype (%) [7]: 1% | Population Mitochondria Different-Phenotype (%) [7]: 47% | Population Mitotic Cells (%) [7]: 52% | Population Normal (%) [7]: 93% | Population Pyknosed Nuclei (%) [7]: 13% | Population Tubulin-Different-Phenotype (%) [7]: 44% | Total Cell Count [7]: 414 | Population Apoptotic (%) [8]: 65% | Population Fragmented Nuclei (%) [8]: 8% | Population Healthy Nuclei (%) [8]: 79% | Population Hoechst High Intensity Objects (%) [8]: 5% | Population Membrane Permeable-Phenotype (%) [8]: 2% | Population Mitochondria Different-Phenotype (%) [8]: 50% | Population Mitotic Cells (%) [8]: 34% | Population Normal (%) [8]: 94% | Population Pyknosed Nuclei (%) [8]: 11% | Population Tubulin-Different-Phenotype (%) [8]: 35% | Total Cell Count [8]: 322 | Population Apoptotic (%) [9]: 17% | Population Fragmented Nuclei (%) [9]: 14% | Population Healthy Nuclei (%) [9]: 80% | Population Hoechst High Intensity Objects (%) [9]: 2% | Population Membrane Permeable-Phenotype (%) [9]: 1% | Population Mitochondria Different-Phenotype (%) [9]: 12% | Population Mitotic Cells (%) [9]: 82% | Population Normal (%) [9]: 97% | Population Pyknosed Nuclei (%) [9]: 5% | Population Tubulin-Different-Phenotype (%) [9]: 11% | Total Cell Count [9]: 1128 | Population Apoptotic (%) [10]: 23% | Population Fragmented Nuclei (%) [10]: 11% | Population Healthy Nuclei (%) [10]: 83% | Population Hoechst High Intensity Objects (%) [10]: 1% | Population Mitochondria Different-Phenotype (%) [10]: 17% | Population Mitotic Cells (%) [10]: 76% | Population Normal (%) [10]: 98% | Population Pyknosed Nuclei (%) [10]: 4% | Population Tubulin-Different-Phenotype (%) [10]: 9% | Total Cell Count [10]: 746 | Population Apoptotic (%) [11]: 34% | Population Fragmented Nuclei (%) [11]: 13% | Population Healthy Nuclei (%) [11]: 77% | Population Hoechst High Intensity Objects (%) [11]: 8% | Population Membrane Permeable-Phenotype (%) [11]: 1% | Population Mitochondria Different-Phenotype (%) [11]: 29% | Population Mitotic Cells (%) [11]: 65% | Population Normal (%) [11]: 91% | Population Pyknosed Nuclei (%) [11]: 8% | Population Tubulin-Different-Phenotype (%) [11]: 28% | Total Cell Count [11]: 619 | Population Apoptotic (%) [12]: 52% | Population Healthy Nuclei (%) [12]: 75% | Population Hoechst High Intensity Objects (%) [12]: 9% | Population Mitochondria Different-Phenotype (%) [12]: 38% | Population Mitotic Cells (%) [12]: 47% | Population Normal (%) [12]: 90% | Population Pyknosed Nuclei (%) [12]: 10% | Population Tubulin-Different-Phenotype (%) [12]: 30% | Total Cell Count [12]: 424
